Measurements: ChEMBL document CHEMBL1123617, “Antipsychotic activity of substituted gamma-carbolines” (J Med Chem, 1987)
Each block holds one compound with its values, some of them ahead of it.

Experiments:
[1] = molecular target: T1, D(2) dopamine receptor (Rattus norvegicus, UniProt P61169); test: In vitro Dopamine receptor D2 affinity by using [3H]-Spiperone as the radioligand in rat limbic system at 1 uM concentration of compound; value may range from 4 to 15; assay type: tissue-based
[2] = molecular target: T1, D(2) dopamine receptor; test: In vitro Dopamine receptor D2 affinity by using [3H]spiperone as the radioligand in rat limbic system at 1 uM concentration of compound; value may range from 0.7 to 1.5; assay type: tissue-based
[3] = system: Rattus norvegicus; test: Potential antipsychotic activity was assessed by measuring the ability to block the conditioned avoidance response(CAR) in rats on oral administration.; assay type: functional
[4] = system: Mus musculus; test: Ability to inhibit apomorphine (APO) induced climbing behavior in mice by intraperitoneal administration of compound.; value may range from 1 to 23; assay type: functional; conditions: ip
[5] = system: Mus musculus; test: Ability to inhibit apomorphine (APO) induced stereotyped behavior in mice by intraperitoneal administration of compound; value may range from 22 to 31; assay type: functional; conditions: ip
[6] = system: Rattus norvegicus; test: Potential antipsychotic activity was assessed by measuring the ability to block the conditioned avoidance response(CAR) in rats on oral administration; assay type: functional
[7] = molecular target: T2, Serotonin 2 (5-HT2) receptor (Rattus norvegicus, UniProt P30994+P08909+P14842); test: In vitro 5-hydroxytryptamine 2 receptor affinity by using [3H]spiperone as the radioligand in rat cortical tissue.; value may range from 76 to 299
[8] = system: Mus musculus; test: Ability to inhibit apomorphine (APO) induced climbing behavior in mice by intraperitoneal administration of compound; value may range from 1 to 13; assay type: functional; conditions: ip
How it was run: (§1)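 Male CF-1 mice (20–25 g), acclimated at least 3 days, were given compound ip in 0.25% Tween 80 at 1, 10, 30 and 60 mg/kg (six mice per dose), alongside a concurrent vehicle group. Apomorphine 1 mg/kg sc was given 30 min later. Scoring at 5 min: stereotypy (sniffing-licking-gnawing) 0/1; climbing 0–2.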

[9] = system: Mus musculus; test: Ability to inhibit apomorphine (APO) induced stereotyped behavior in mice by intraperitoneal administration of compound; value may range from 7 to 18; assay type: functional; conditions: ip; how it was run: as §1
[10] = system: Rattus norvegicus; test: Potential antipsychotic activity was assessed by measuring the ability to block the conditioned avoidance response(CAR) in rats on oral administration; value may range from 10 to 31; assay type: functional
How it was run: (§2)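 Each session had 60 trials, with a control session before every drug run. Trials with no avoidance response (avoidance block) were summed over rats at each dose and expressed as a percentage of total trials. Control avoidance was set at 100%. The dose giving 50% block (AB50) was fitted by least squares.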

[11] = molecular target: T1, D(2) dopamine receptor; test: In vitro Dopamine receptor D2 affinity by using [3H]spiperone as the radioligand in rat limbic system at 1 uM concentration of compound; value may range from 84 to 130; assay type: tissue-based
[12] = molecular target: T1, D(2) dopamine receptor; test: In vitro Dopamine receptor D2 affinity by using [3H]spiperone as the radioligand in rat limbic system at 1 uM concentration of compound; value may range from 1 to 2; assay type: tissue-based
[13] = molecular target: T2, Serotonin 2 (5-HT2) receptor; test: In vitro 5-hydroxytryptamine 2 receptor affinity by using [3H]spiperone as the radioligand in rat cortical tissue; value may range from 136 to 220
[14] = molecular target: T1, D(2) dopamine receptor; test: In vitro Dopamine receptor D2 affinity by using [3H]spiperone as the radioligand in rat limbic system at 1 uM concentration of compound; value may range from 20 to 130; assay type: tissue-based
[15] = species: Mus musculus; test: animal or person; conditions: ip
[16] = species: Mus musculus; test: animal or person; conditions: ip; remark: listed apart in the source
[17] = system: Rattus norvegicus; test: Potential antipsychotic activity was assessed by measuring the ability to block the conditioned avoidance response(CAR) in rats on oral administration; insigniificant activity, ip in shelf jump tset; assay type: functional
[18] = molecular target: T2, Serotonin 2 (5-HT2) receptor; test: In vitro 5-hydroxytryptamine 2 receptor affinity by using [3H]spiperone as the radioligand in rat cortical tissue; value may range from 29 to 132
[19] = molecular target: T1, D(2) dopamine receptor; test: In vitro Dopamine receptor D2 affinity by using [3H]spiperone as the radioligand in rat limbic system at 1 uM concentration of compound; value may range from 72 to 141; assay type: tissue-based
[20] = system: Rattus norvegicus; test: Potential antipsychotic activity was assessed by measuring the ability to block the conditioned avoidance response(CAR) in rats on oral administration; indicates insignificant activity; assay type: functional
[21] = molecular target: D(2) dopamine receptor (Rattus norvegicus) (UniProt P61169); test: In vitro Dopamine receptor D2 affinity by using [3H]spiperone as the radioligand in rat limbic system at 1 uM concentration of compound at 1 uM; assay type: tissue-based
[22] = molecular target: T1, D(2) dopamine receptor; test: (§3) In vitro Dopamine receptor D2 affinity by using [3H]spiperone as the radioligand in rat limbic system at 1 uM concentration of compound; assay type: tissue-based
[23] = molecular target: T2, Serotonin 2 (5-HT2) receptor; test: In vitro 5-hydroxytryptamine 2 receptor affinity by using [3H]spiperone as the radioligand in rat cortical tissue; value may range from 197 to 341
[24] = molecular target: D(2) dopamine receptor (Rattus norvegicus) (UniProt P61169); test: In vitro Dopamine receptor D2 affinity by using [3H]spiperone as the radioligand in rat limbic system at 1 uM; assay type: tissue-based
[25] = system: Rattus norvegicus; test: Potential antipsychotic activity was assessed by measuring the ability to block the conditioned avoidance response(CAR) in rats on oral administration; value may range from 26 to 51; assay type: functional; how it was run: as §2
[26] = molecular target: T1, D(2) dopamine receptor; test: In vitro Dopamine receptor D2 affinity by using [3H]spiperone as the radioligand in rat limbic system at 1 uM concentration of compound; value may range from 238 to 401; assay type: tissue-based
[27] = molecular target: T2, Serotonin 2 (5-HT2) receptor; test: In vitro 5-hydroxytryptamine 2 receptor affinity by using [3H]spiperone as the radioligand in rat cortical tissue; value may range from 23 to 187
[28] = system: Rattus norvegicus; test: Potential antipsychotic activity was assessed by measuring the ability to block the conditioned avoidance response(CAR) in rats on oral administration; value may range from 6 to 63; assay type: functional; how it was run: as §2
[29] = molecular target: T2, Serotonin 2 (5-HT2) receptor; test: In vitro 5-hydroxytryptamine 2 receptor affinity by using [3H]spiperone as the radioligand in rat cortical tissue; value may range from 2.4 to 5.3
[30] = system: Rattus norvegicus; test: Potential antipsychotic activity was assessed by measuring the ability to block the conditioned avoidance response(CAR) in rats on oral administration; value may range from 4 to 10; assay type: functional; how it was run: as §2
[31] = molecular target: T2, Serotonin 2 (5-HT2) receptor; test: In vitro 5-hydroxytryptamine 2 receptor affinity by using [3H]spiperone as the radioligand in rat cortical tissue.
[32] = system: Rattus norvegicus; test: Potential antipsychotic activity was assessed by measuring the ability to block the conditioned avoidance response(CAR) in rats on oral administration; value may range from 30 to 62; assay type: functional; how it was run: as §2
[33] = molecular target: T2, Serotonin 2 (5-HT2) receptor; test: In vitro 5-hydroxytryptamine 2 receptor affinity by using [3H]spiperone as the radioligand in rat cortical tissue.; value may range from 140 to 980
[34] = system: Rattus norvegicus; test: Potential antipsychotic activity was assessed by measuring the ability to block the conditioned avoidance response(CAR) in rats on oral administration; value may range from 10 to 34; assay type: functional; how it was run: as §2
[35] = molecular target: T1, D(2) dopamine receptor; test: In vitro Dopamine receptor D2 affinity by using [3H]spiperone as the radioligand in rat limbic system at 1 uM concentration of compound; value may range from 14 to 22; assay type: tissue-based
[36] = molecular target: T1, D(2) dopamine receptor; test: In vitro Dopamine receptor D2 affinity by using [3H]spiperone as the radioligand in rat limbic system at 1 uM concentration of compound; value may range from 39 to 78; assay type: tissue-based
[37] = molecular target: T2, Serotonin 2 (5-HT2) receptor; test: In vitro 5-hydroxytryptamine 2 receptor affinity by using [3H]spiperone as the radioligand in rat cortical tissue; value may range from 165 to 263
[38] = system: Rattus norvegicus; test: Potential antipsychotic activity was assessed by measuring the ability to block the conditioned avoidance response(CAR) in rats on oral administration; value may range from 11 to 81; assay type: functional; how it was run: as §2
[39] = molecular target: D(2) dopamine receptor (Rattus norvegicus) (UniProt P61169); test: as §3; assay type: tissue-based
[40] = molecular target: T2, Serotonin 2 (5-HT2) receptor; test: In vitro 5-hydroxytryptamine 2 receptor affinity by using [3H]-Spiperone as the radioligand in rat cortical tissue; value may range from 12 to 66
[41] = molecular target: T1, D(2) dopamine receptor; test: In vitro Dopamine receptor D2 affinity by using [3H]spiperone as the radioligand in rat limbic system at 1 uM concentration of compound; value may range from […]; assay type: tissue-based
[42] = molecular target: T2, Serotonin 2 (5-HT2) receptor; test: In vitro 5-hydroxytryptamine 2 receptor affinity by using [3H]spiperone as the radioligand in rat cortical tissue; value may range from 6 to 75
[43] = molecular target: T1, D(2) dopamine receptor; test: In vitro Dopamine receptor D2 affinity by using [3H]spiperone as the radioligand in rat limbic system at 1 uM concentration of compound; value may range from 3 to 10; assay type: tissue-based
[44] = system: Rattus norvegicus; test: Potential antipsychotic activity was assessed by measuring the ability to block the conditioned avoidance response(CAR) in rats on oral administration; value may range from 8 to 35; assay type: functional; how it was run: as §2

T1 sequence (P61169 whole entry): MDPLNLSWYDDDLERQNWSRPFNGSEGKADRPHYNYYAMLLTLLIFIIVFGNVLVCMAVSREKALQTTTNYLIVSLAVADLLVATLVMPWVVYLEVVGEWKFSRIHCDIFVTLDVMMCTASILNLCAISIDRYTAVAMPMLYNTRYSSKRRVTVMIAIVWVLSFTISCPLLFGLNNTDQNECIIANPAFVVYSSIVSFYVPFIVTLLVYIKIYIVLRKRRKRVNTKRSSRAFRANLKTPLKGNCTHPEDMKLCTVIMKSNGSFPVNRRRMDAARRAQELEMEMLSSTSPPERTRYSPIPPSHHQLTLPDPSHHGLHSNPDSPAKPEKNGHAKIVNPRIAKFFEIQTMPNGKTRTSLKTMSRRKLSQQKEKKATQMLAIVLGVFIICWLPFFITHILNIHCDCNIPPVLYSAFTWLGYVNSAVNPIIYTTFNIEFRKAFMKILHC
Sequence of D(2) dopamine receptor (Rattus norvegicus) (P61169 whole entry): as above

Ki [1]: 7 nM
Compound: Fc1ccc(-n2c3c(c4cc(F)ccc42)CN(CCCCc2ccncc2)CC3)cc1

Ki [2]: 1 nM
Compound: Cl.Fc1ccc(-n2c3c(c4cc(F)ccc42)CN(CCc2ccc4ccccc4n2)CC3)cc1
AB50 [3]: 40 mg/kg

Compound: CN1CCN(C2=Nc3cc(Cl)ccc3Nc3ccccc32)CC1 [CLOZAPINE]
ED50 [4]: 5 mg/kg
ED50 [5]: 26 mg/kg
AB50 [6]: 11 mg/kg

Ki [7]: 136 nM
Ki [11]: 104 nM
Compound: Cl.Fc1ccc2[nH]c3c(c2c1)CN(CCCc1cccnc1)CC3 [GEVOTROLINE HYDROCHLORIDE]
ED50 [8]: 4 mg/kg
ED50 [9]: 11 mg/kg
AB50 [10]: 14 mg/kg

Ki [12]: 1 nM
Compound: Fc1ccc(-n2c3c(c4cc(F)ccc42)CN(CCCCc2ccnc4ccccc24)CC3)cc1

Ki [13]: 173 nM
Compound: Cl.Fc1ccc2[nH]c3c(c2c1)CN(CCc1ccccn1)CC3
AB50 [6]: 38 mg/kg

Ki [14]: 60 nM
Compound: c1cnc(N2CCN(CCCN3CCc4[nH]c5ccccc5c4C3)CC2)nc1

Compound: O=C(CCCN1CCC(O)(c2ccc(Cl)cc2)CC1)c1ccc(F)cc1 [HALOPERIDOL]
AB50 [3]: 0.2 mg/kg
ED50 [15]: 0.1 mg/kg
ED50 [16]: 0.1 mg/kg

Compound: CC1CN(CCCN2CCc3[nH]c4ccc(Cl)cc4c3C2)CC(C)N1.Cl (configuration not stated)
AB50 [17]: >40 mg/kg

Ki [18]: 60 nM
Compound: Cl.Clc1ccc2[nH]c3c(c2c1)CN(CCCCc1ccncc1)CC3
AB50 [6]: 36 mg/kg

Ki [19]: 103 nM
Compound: Cl.Clc1ccc2[nH]c3c(c2c1)CN(CCc1ccccn1)CC3
AB50 [20]: >40 mg/kg

inhibition [21]: 41%
Compound: Cl.c1ccc2c3c([nH]c2c1)CCN(CCCCc1ccncc1)C3
AB50 [3]: >20 mg/kg

Ki [22]: 63 nM
Compound: Cl.Fc1ccc2[nH]c3c(c2c1)CN(CCc1cnccn1)CC3
AB50 [3]: >40 mg/kg

Ki [23]: 252 nM
inhibition [24]: 43%
Compound: Cl.c1cncc(CCCN2CCc3[nH]c4ccccc4c3C2)c1
AB50 [25]: 33 mg/kg

Compound: Cl.Clc1ccc2[nH]c3c(c2c1)CN(CCc1ccc2ccccc2n1)CC3
AB50 [3]: >40 mg/kg

Ki [26]: 331 nM
Compound: c1ccc2nc(CCN3CCc4[nH]c5ccccc5c4C3)ccc2c1

Ki [27]: 55 nM
Compound: Cl.Fc1ccc(-n2c3c(c4cc(F)ccc42)CN(CCc2ccncc2)CC3)cc1
AB50 [28]: 16 mg/kg

Ki [29]: 3.6 nM
Compound: Cl.Fc1ccc(-n2c3c(c4cc(F)ccc42)CN(CCc2ccccn2)CC3)cc1
AB50 [30]: 6 mg/kg

IC50 [31]: > 0.00005 M
Compound: C[C@@H]1CN(CCCn2c3ccccc3c3ccccc32)C[C@H](C)N1 [RIMCAZOLE]
AB50 [32]: 39 mg/kg

Ki [33]: 480 nM
Compound: Cl.Fc1ccc2[nH]c3c(c2c1)CN(CCCCc1ccncc1)CC3
AB50 [34]: 15 mg/kg

Ki [35]: 18 nM
Compound: Fc1ccc(C(CCCN2CCc3[nH]c4ccc(F)cc4c3C2)c2ccc(F)cc2)cc1

Ki [36]: 55 nM
Compound: Cl.Clc1ccc2[nH]c3c(c2c1)CN(CCCN1CCN(c2ncccn2)CC1)CC3
AB50 [3]: >40 mg/kg

Ki [37]: 211 nM
Compound: Cl.Fc1ccc2[nH]c3c(c2c1)CN(CCc1ccncc1)CC3 [CARVOTROLINE HYDROCHLORIDE]
AB50 [38]: 23 mg/kg

inhibition [39]: 33%
Compound: c1ccc(CCN2CCc3[nH]c4ccccc4c3C2)nc1

Ki [40]: 28 nM
Ki [41]: 126 nM
Compound: Cl.Clc1ccc2[nH]c3c(c2c1)CN(CCCc1cccnc1)CC3
AB50 [3]: >40 mg/kg

Ki [42]: 23 nM
Ki [43]: 5 nM
Compound: Cl.Fc1ccc(-n2c3c(c4cc(F)ccc42)CN(CCc2cnccn2)CC3)cc1
AB50 [44]: 16 mg/kg
